From ChEMBL document CHEMBL1177781, “Synthesis and SAR of potent inhibitors of the Hepatitis C virus NS3/4A protease: exploration of P2 quinazoline substituents” (Bioorg Med Chem Lett, 2010) come the findings set out here.

A short description of data set [1]: Inhibition of HCV 1a NS3/4A protease. Further details: species or system Hepatitis C virus subtype 1a. The method in brief: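 Enzyme inhibition was determined as Ki against recombinant full-length NS3 enzyme, following a literature procedure, in an external laboratory.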
The test system of data set [2] is Hepatitis C virus. The experiment in a line: Antiviral activity against HCV1b infected in human Huh7 cells assessed as inhibition viral subgenomic replication. Format: functional, organism-based, Hepacivirus hominis. As to conditions: genotype 1b, Huh-7. The method in brief:
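Cell-based EC50 was measured in Huh7 cells carrying the subgenomic bicistronic HCV replicon clone ET, with a luciferase read-out.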

The subject of data set [3] is Liver microsomes. Kind of data set: Intrinsic clearance in human liver microsomes. It counts as ADME, Microsome. Put shortly:
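Metabolic stability in human liver microsomes was expressed as intrinsic clearance (Cl_int, µL/min/mg).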
A general note: Liver microsomes are vesicles of endoplasmic reticulum, rich in cytochrome P450 enzymes.

Data set [4] is described as follows: Apparent permeability across human Caco-2 cells. It counts as ADME, cell-based. For orientation: Caco-2 cells form a polarised layer with tight junctions and transporters.
Data set [5] is described as follows: (§1) Clearance in Sprague-Dawley rat at 2 mg/kg, iv. It counts as ADME, organism-based. Details: dose 2 mg/kg, route intravenous. As to conditions: Sprague-Dawley, in vivo. Put shortly: (§2)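 Male Sprague–Dawley rats (n = 2 per route) received a single intravenous dose (2 mg base-equiv/kg) or an oral dose. Mean plasma levels were followed to derive Cl, Vdss, AUC, Cmax, Tmax, T1/2 and F. Liver-to-plasma ratio was determined at 6 h.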

Data set [6] in a line: AUC in Sprague-Dawley rat at 10 mg/kg, po. Format: ADME, organism-based. Further details: dose 10 mg/kg, route oral. As to conditions: plasma. The method in brief:
as §2

The nature of data set [7]: Cmax in Sprague-Dawley rat at 10 mg/kg, po. Format: ADME, organism-based. Further details: dose 10 mg/kg, route oral. Conditions: in vivo. The method in brief:
as §2

Data set [8] in a line: Tmax in Sprague-Dawley rat at 10 mg/kg, po. As to conditions: in vivo. Further details: dose 10 mg/kg, route oral. It counts as ADME, organism-based. The method in brief:
as §2

A short description of data set [9]: Half life in Sprague-Dawley rat at 10 mg/kg, po. Format: ADME, organism-based. Details: dose 10 mg/kg, route oral. As to conditions: in vivo. The method in brief:
as §2

A short description of data set [10]: Oral bioavailability in Sprague-Dawley rat at 10 mg/kg. Conditions: in vivo. It counts as ADME, organism-based. Put shortly:
as §2

The test system of data set [11] is Rattus norvegicus. Described as §1. It counts as ADME, organism-based. Further details: dose 2 mg/kg, route intravenous. As to conditions: in vivo. Put shortly:
as §2

In data set [12] the test system is Rattus norvegicus. Kind of data set: AUC in Sprague-Dawley rat at 2 mg/kg, iv. Conditions: in vivo. It counts as ADME, organism-based, Plasma. Details: dose 2 mg/kg, route intravenous. Put shortly: as §2
Data set [13] in a line: Ratio of drug level in liver to plasma in Sprague-Dawley rat at 2 mg/kg, iv after 6 hrs. It counts as ADME, organism-based. Further details: dose 2 mg/kg, route intravenous. The method in brief: as §2
Data set [14] is described as follows: Ratio of drug level in liver to plasma in Sprague-Dawley rat at 10 mg/kg, po after 6 hrs. Format: ADME, organism-based. Details: dose 10 mg/kg, route oral. Put shortly: as §2

The Ki is a measure of affinity in units of concentration, obtained from inhibition or displacement. The term EC50 denotes the concentration that produces a half-maximal response. By Papp is commonly meant a coefficient for how fast a substance crosses the barrier. `CN1CCCC/C=C\[C@@H]2C[C@@]2(C(=O)NS(=O)(=O)C2CC2)NC(=O)[C@@H]2C[C@@H](Oc3nc(-c4ccccc4)nc4ccccc34)C[C@H]2C1=O`: affinity in data set [1] was put at a Ki of 0.4 nM. Besides, the EC50 in data set [2] is 52 nM. Also, the CL in [3] worked out at 58 µL/min. Also, the Papp in [4] is 21 ×10⁻⁶ cm/s.
For `CN1CCCC/C=C\[C@@H]2C[C@@]2(C(=O)NS(=O)(=O)C2CC2)NC(=O)[C@@H]2C[C@@H](Oc3nc(N4CCOCC4)nc4ccccc34)C[C@H]2C1=O`, in [1], affinity was put at a Ki of 6.2 nM. For the same compound, the EC50 in data set [2] was 390 nM.
The corresponding values for `CN1CCN(c2nc(O[C@@H]3C[C@H]4C(=O)N[C@]5(C(=O)NS(=O)(=O)C6CC6)C[C@H]5/C=C\CCCCN(C)C(=O)[C@@H]4C3)c3ccccc3n2)CC1` are 1.2 nM and 830 nM.
In the same order, the values of `CC(C)c1csc(-c2nc(O[C@@H]3C[C@H]4C(=O)N[C@]5(C(=O)NS(=O)(=O)C6CC6)C[C@H]5/C=C\CCCCN(C)C(=O)[C@@H]4C3)c3ccccc3n2)n1` are 0.8 nM and 120 nM.
Compound `COc1ccc2c(O[C@@H]3C[C@H]4C(=O)N[C@]5(C(=O)NS(=O)(=O)C6CC6)C[C@H]5/C=C\CCCCN(C)C(=O)[C@@H]4C3)nc(-c3ccccc3)nc2c1` gave a Ki in [1] of 0.4 nM. In data set [2], the EC50 came out at 14 nM. In addition, the CL in data set [3] came to 88 µL/min. Further, the apparent permeability coefficient (Papp) in data set [4] is 13 ×10⁻⁶ cm/s.
`COc1ccc2c(O[C@@H]3C[C@H]4C(=O)N[C@]5(C(=O)NS(=O)(=O)C6CC6)C[C@H]5/C=C\CCCCN(C)C(=O)[C@@H]4C3)nc(-c3nc(C(C)C)cs3)nc2c1` showed a Ki in data set [1] of 1.2 nM. Also, the EC50 in [2] stood at 58 nM. In data set [3], this compound yielded a CL of 76 µL/min.
In data set [1], `COc1ccc2c(O[C@@H]3C[C@H]4C(=O)N[C@]5(C(=O)NS(=O)(=O)C6CC6)C[C@H]5/C=C\CCCCN(C)C(=O)[C@@H]4C3)nc(-c3ccc(F)cc3)nc2c1` showed a Ki of 0.2 nM. Also, the EC50 in data set [2] came out at 11 nM. In addition, in data set [3], the CL is 32 µL/min. Further, the Papp in data set [4] was determined as 20 ×10⁻⁶ cm/s.
The clearance is the rate of elimination divided by the concentration. Higher therefore signals efficient removal. The term AUC denotes the area under the concentration-time curve, a measure of exposure. For orientation: Cmax means the maximum level reached in the sampled fluid or tissue. One may read the Tmax as the time at which the peak concentration occurs. In general, half-life refers to the time needed for the level to fall by half in the phase considered. Read a high half-life as slow loss. The term bioavailability denotes the share of a dose that reaches the circulation, judged against a reference dose that is usually intravenous. Read a low bioavailability as poor availability. In data set [1], `COc1ccc2c(O[C@@H]3C[C@H]4C(=O)N[C@]5(C(=O)NS(=O)(=O)C6CC6)C[C@H]5/C=C\CCCCN(C)C(=O)[C@@H]4C3)nc(-c3ccccc3)nc2c1C` gave a Ki of 0.1 nM. Moreover, the EC50 in data set [2] was 5 nM. Further, the CL in data set [3] is less than 6 µL/min. In [4], the Papp is 13 ×10⁻⁶ cm/s. The compound further gave a clearance in data set [5] of 16.7 mL/min/kg. For the same compound, the AUC in data set [6] turned out to be 3.3 µM·h. The same compound came in with a Cmax in [7] of 660 nM. Further, the Tmax in data set [8] was found to be 2 h. In [9], this compound showed a half-life of 3.8 h. Besides, the bioavailability in [10] was 40%.
With `COc1ccc(-c2nc(O[C@@H]3C[C@H]4C(=O)N[C@]5(C(=O)NS(=O)(=O)C6CC6)C[C@H]5/C=C\CCCCN(C)C(=O)[C@@H]4C3)c3ccc(OC)c(C)c3n2)cc1`, the Ki in data set [1] turned out to be 0.6 nM. Moreover, in [2], the EC50 is 8 nM. Moreover, in [3], the CL stood at 11 µL/min. The Papp in data set [4] is 9 ×10⁻⁶ cm/s.
In data set [1], `COc1ccc2c(O[C@@H]3C[C@H]4C(=O)N[C@]5(C(=O)NS(=O)(=O)C6CC6)C[C@H]5/C=C\CCCCN(C)C(=O)[C@@H]4C3)ncnc2c1C` returned a Ki of more than 1000 nM. The EC50 in data set [2] is more than 1000 nM.
For orientation: Kp means tissue or fluid exposure divided by exposure in the circulation. `COc1ccc2c(O[C@@H]3C[C@H]4C(=O)N[C@]5(C(=O)NS(=O)(=O)C6CC6)C[C@H]5/C=C\CCCCN(C)C(=O)N4C3)nc(-c3ccccc3)nc2c1C` registered a Ki in data set [1] of 0.2 nM. Moreover, the EC50 in data set [2] came to 11 nM. In addition, the results for the CL in data set [3] and in data set [11] were 17 µL/min and 11.5 mL/min/kg, respectively. The Papp in data set [4] worked out at 26 ×10⁻⁶ cm/s. Besides, the AUC in data set [12] stood at 8.4 µM·h; in data set [6] it was 15 µM·h. In addition, the Kp at 6 h was determined as 38 in data set [13] and 32 in data set [14]. The peak level in data set [7] (Cmax) was 3400 nM. Also, in data set [8], the Tmax amounted to 5 h. For the same compound, the bioavailability in data set [10] worked out at 73%.
The compound `COc1ccc2c(O[C@@H]3C[C@H]4C(=O)N[C@]5(C(=O)NS(=O)(=O)C6CC6)C[C@H]5/C=C\CCCCN(C)C(=O)N4C3)nc(-c3ccc(F)cc3)nc2c1C` returned a Ki in [1] of 0.3 nM. The EC50 in [2] was 16 nM. The compound also returned a CL in [3] of less than 6 µL/min. Besides, the Papp in data set [4] was determined as 32 ×10⁻⁶ cm/s. The same compound had a clearance in data set [5] of 9.33 mL/min/kg. The AUC in data set [6] turned out to be 11 µM·h. Besides, the Cmax in [7] was 2600 nM. Moreover, in data set [8], the Tmax came out at 5 h. Also, the Kp at 6 h in data set [14] turned out to be 42.
In turn, `COc1ccc(-c2nc(O[C@@H]3C[C@H]4C(=O)N[C@]5(C(=O)NS(=O)(=O)C6CC6)C[C@H]5/C=C\CCCCN(C)C(=O)N4C3)c3ccc(OC)c(C)c3n2)cc1` gave a Ki in [1] of 0.6 nM. In addition, in data set [2], the EC50 is 3 nM. The compound further gave a CL in [3] of 8 µL/min. In addition, in data set [4], the Papp was determined as 33 ×10⁻⁶ cm/s.
In turn, `COc1ccc2c(O[C@@H]3C[C@H]4C(=O)N[C@]5(C(=O)NS(=O)(=O)C6CC6)C[C@H]5/C=C\CCCCN(C)C(=O)N4C3)nc(-c3cccc(C)n3)nc2c1C` had a Ki in data set [1] of 0.9 nM. For the same compound, the EC50 in data set [2] was determined as 130 nM.
The corresponding values for `COc1ccc2c(O[C@@H]3C[C@H]4C(=O)N[C@]5(C(=O)NS(=O)(=O)C6CC6)C[C@H]5/C=C\CCCCN(C)C(=O)N4C3)nc(-c3cccnc3)nc2c1C` are 2.8 nM and 13 nM.
As to `COc1ccc2c(O[C@@H]3C[C@H]4C(=O)N[C@]5(C(=O)NS(=O)(=O)C6CC6)C[C@H]5/C=C\CCCCN(C)C(=O)N4C3)nc(-c3ccncc3)nc2c1C`, the Ki in data set [1] is 0.2 nM. In data set [2], the EC50 stood at 7 nM. In [3], this compound came in with a CL of 14 µL/min. In data set [4], the Papp came out at 0.4 ×10⁻⁶ cm/s.
In the same order, the values of `COc1ccc2c(O[C@@H]3C[C@H]4C(=O)N[C@]5(C(=O)NS(=O)(=O)C6CC6)C[C@H]5/C=C\CCCCCNC(=O)N4C3)nc(-c3ccccc3)nc2c1C` are 0.3 nM, 23 nM, 26 µL/min and 38 ×10⁻⁶ cm/s.
In the case of `COc1ccc2c(O[C@@H]3C[C@H]4C(=O)N[C@]5(C(=O)NS(=O)(=O)C6CC6)C[C@H]5/C=C\CCCCCNC(=O)N4C3)nc(-c3ccc(F)cc3)nc2c1C`, the Ki in data set [1] was found to be 0.2 nM. The EC50 in [2] amounted to 16 nM. In data set [3], this compound showed a CL of 20 µL/min. Moreover, the Papp in [4] worked out at 32 ×10⁻⁶ cm/s. Also, the clearance in data set [5] is 26.7 mL/min/kg. The Kp at 6 h in data set [13] is 2.5; in data set [14], 100. Moreover, the AUC in data set [6] worked out at 1.7 µM·h. Further, in data set [7], the peak level (Cmax) was 390 nM. For the same compound, in [8], the Tmax came out at 2 h. The same compound yielded a bioavailability in [10] of 38%.
